Source: paper PMC3702173 (Circulation research, 2013)
Entries after “also recorded” stand apart in the source; their conditions may differ.

What was measured:
[1] = test system: murine monocytes (ICAM-1 or VCAM-1 binding); assay type: cell-based, mouse; conditions: PMA 50ng/ml, MCP-1 50ng/ml, CRAMP 1µg/ml; ICAM-1-Fc or VCAM-1-Fc; n=5
Method in brief: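 Mouse peripheral leukocytes exposed to PMA (50ng/ml), MCP-1 (50ng/ml) or CRAMP (1µg/ml) with ICAM-1-Fc or VCAM-1-Fc plus anti-Fc antibody; monocyte subsets gated by CD45, CD11b, CD115 and Gr1 staining; ligand binding read by flow cytometry; n=5.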

[2] = test system: classical CD14^++CD16^− monocytes; assay type: cell-based, human; conditions: for Monocyte adhesion to P-selectin/ICAM-1 or P-selectin/VCAM-1: substance coimmobilized, LL37/MCP1 n=8, mLL37 n=3
HUVEC = experiment: Transendothelial transport; assay type: cell-based, human; conditions: for Effect on transendothelial LL37 transportation: pretreatment of HUVEC with inhibitor or enzyme
[3] = test system: activated CD11b and VLA4 (β1- and β2-integrins) on monocytes; experiment: Integrin activation; assay type: cell-based, human; conditions: LL37 1µg/ml; for Integrin activation on non-classical CD14^+CD16^++ monocytes: MCP-1 50ng/ml, Online Figure V
[4] = test system: classical monocytes (Ly6C^+); assay type: in vivo, mouse
[5] = test system: endothelium (baso-apical transport of CRAMP); assay type: in vivo, mouse; conditions: n=4
Method in brief: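 Neutropenic Darc−/− mice (1A8, 50µg/mouse i.p., 8h before stimuli) were injected intrascrotally with TNF (50ng, 4h) plus CRAMP (1µg). Fluorescent beads conjugated with anti-CRAMP antibody were then injected, and immobilised luminal beads were counted by intravital microscopy; n=4.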

non-classical monocytes = conditions: mouse cremaster muscle in vivo
Method in brief: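 Cx3cr1egfp/WT mice, either with intact white cell count or made neutropenic with 1A8 (50µg i.p., 12h before), got TNF (50ng, 12h) intrascrotally. Anti-Ly6C (1µg i.v.) separated subsets, with non-classical monocytes GFP+ only. Cremaster adhesion was quantified by intravital microscopy; n=6.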

classical monocytes = experiment: Classical monocyte accumulation in peritoneum upon stimulation with TNF; assay type: in vivo, mouse; conditions: CRAMP-deficient mice, local application of CRAMP, unpublished data
DARC = experiment: Interaction of DARC and LL37; assay type: binding; conditions: Online Figure IV
neutrophils = conditions: ref [24]; cited from earlier work
P2X7 [6] = experiment: Surface plasmon resonance, receptor proteoliposomes on immobilized LL37; assay type: binding; conditions: LL37 immobilized on CM4 chip; receptor-containing proteoliposomes; not shown
[7] = test system: endothelial adhesion molecules on HUVEC; experiment: Expression of endothelial adhesion molecules on HUVEC; assay type: cell-based, human; conditions: treatment of HUVEC with LL37
P2X7 [8] = conditions: LPS-primed monocytes; via P2X7; ref [41]; cited from earlier work
[9] = test system: various T-cells, smooth muscle cells, and epithelial cells; conditions: ref [44], [45]; cited from earlier work
monocytes = conditions: ref [40]; cited from earlier work
FPR2 = conditions: ref [6]; cited from earlier work
[10] = test system: human non-classical CD14^+CD16^++ monocytes; assay type: cell-based; conditions: LL37 (1µg) deposited 15 min prior to perfusion; TNF-activated HUVEC; n=6
Method in brief: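 Human non-classical CD14+CD16++ monocytes perfused in a flow chamber over HUVEC monolayers activated with TNF (20ng, 12h); LL37 (1µg) deposited on the monolayer 15 min before perfusion; adherent cells counted; n=6.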

In the case of `CCCCCCCCCCCCCC(=O)O[C@@H]1[C@@H](C)[C@@]2(O)[C@@H](C=C(CO)C[C@]3(O)C(=O)C(C)=C[C@@H]23)[C@@H]2C(C)(C)[C@]12OC(C)=O` [PMA, phorbol-12-myristate-13-acetate, reference compound], the “ICAM-1 and VCAM-1 binding to classical monocytes” value (shortened to “ICAM-1 and VCAM-1 binding”) [1] is reported as “increased binding of ICAM-1 or VCAM-1”.

For `Cc1ccc2c(c1)C1(CCN(CCc3nc(-c4ccccc4)oc3C)CC1)OC(=O)N2` [RS504393, reference compound], the “Effect on MCP1-mediated monocyte adhesion” value ([2]; RS504393 1µM, P-selectin/ICAM-1 or P-selectin/VCAM-1, n=8) was “blocked”.

In the case of `O=C(Nc1ccc([N+](=O)[O-])cc1O)Nc1ccccc1Br` [SB225002], the “Effect on transendothelial LL37 transportation” value (HUVEC; n=6) is reported as “did not impact on transendothelial LL37 transportation”.

In the case of `COc1cc2c(c(OC)c1OC)-c1ccc(OC)c(=O)cc1[C@@H](NC(C)=O)CC2` [colchicine], the “Effect on transendothelial LL37 transportation” value (HUVEC; n=6) is reported as “abrogated”.

With `C=C1[C@@H](C)[C@H]2[C@H](Cc3ccccc3)NC(=O)[C@]23OC(=O)/C=C/[C@H](O)CCC[C@@H](C)C/C=C/[C@H]3[C@@H]1O` [cytochalasin B] the “Effect on transendothelial LL37 transportation” value (HUVEC; n=6) was “abrogated”.

In the case of `CCCCC[C@@H](O)[C@H]1C(=O)O[C@H](C)[C@@H](O)/C=C/C=C/C=C/C=C/C=C(\C)[C@@H](O)C[C@H](O)C[C@H](O)C[C@H](O)C[C@H](O)C[C@H](O)C[C@@H]1O` [filipin], the “Effect on transendothelial LL37 transportation” value (HUVEC; n=6) is reported as “clear-cut decreases of LL37 transcytosis”.

In the case of `CCCCOc1ccc(C(=O)NN2C(=O)c3ccccc3NC2c2ccc(O)cc2)cc1` (stereo not shown) [quin-C7, reference compound], the “Effect on LL37-induced integrin activation” value ([3]; quin-C7 1µM, U73122 100nM, classical monocytes, n=4) is reported as “fully abrogated integrin activation induced by LL37”.

For `Cc1ccc(C(=O)Nc2ccc(S(=O)(=O)O)c3cc(S(=O)(=O)O)cc(S(=O)(=O)O)c23)cc1NC(=O)c1cccc(NC(=O)Nc2cccc(C(=O)Nc3cc(C(=O)Nc4ccc(S(=O)(=O)O)c5cc(S(=O)(=O)O)cc(S(=O)(=O)O)c45)ccc3C)c2)c1` [suramin], the “Effect on transendothelial LL37 transportation” value (HUVEC; n=6) was “did not impact on transendothelial LL37 transportation”.

In the case of CRAMP, the “ICAM-1 and VCAM-1 binding” value [1] is reported as “increased binding of ICAM-1 or VCAM-1; also recorded: enhances ICAM-1 and VCAM-1 binding to classical monocytes”, the “Adhesion of classical monocytes in Cramp^−/− mice” value ([4]; Cramp^−/− mice, intrascrotal TNF with CRAMP 1µg vs TNF alone, n=5) is reported as “restored the defect in Cramp^−/− mice; also recorded: restores adhesion of classical monocytes” and the “Adhesion of classical monocytes, overall statement, mouse cremaster” value ([4]; mouse cremaster muscle in vivo) is reported as “induce adhesion of classical monocytes”. The “Adhesion of classical monocytes in Fpr1^−/− mice” value ([4]; neutropenic Fpr1^−/− mice, TNF and CRAMP 1µg, n=6) was “resulted in increased adhesion in Fpr1^−/− mice”, the “Adhesion of classical monocytes in Fpr2^−/− mice” value ([4]; neutropenic Fpr2^−/− mice, TNF and CRAMP 1µg, n=6) was “this response was not observed in Fpr2^−/− mice” and the “Transportation of CRAMP across endothelium in Darc^−/− mice” value ([5]; neutropenic Darc^−/− mice, TNF 50ng, 4h, and CRAMP 1µg intrascrotal) was “maintained in Darc^−/− mice”. The “Luminal CRAMP in WT mice” value ([5]; neutropenic WT mice, TNF 50ng and CRAMP 1µg intrascrotal) was “luminal CRAMP was detected 4h after intrascrotal CRAMP injection”, the “Adhesion of non-classical monocytes, mouse cremaster” value (non-classical monocytes) was “not of non-classical monocytes” and the “Accumulation of classical monocytes into peritoneum” value (classical monocytes) was “rescued by local application of CRAMP”.

For “LL37: human cathelicidin; linear peptide; FITC-labelled form used in transport experiment”, the “Interaction with DARC” value (DARC) is given as “could not detect an interaction between DARC and LL37”, the “Apoptotic cell death in neutrophils” value (neutrophils) is given as “inhibit apoptotic cell death in neutrophils” and the “Binding to P2X7” value (P2X7 [6]) is given as “no interaction with LL37”. The “Effect on expression of endothelial adhesion molecules” value [7] was “did not impact on expression of endothelial adhesion molecules”, the “Processing and release of IL-1 β” value (P2X7 [8]) was “induced processing and release of the potent cytokine IL-1 β” and the Apoptosis [9] was “promotes apoptosis in various T-cells, smooth muscle cells, and epithelial cells”. For the same compound, the “Integrin activation on non-classical CD14^+CD16^++ monocytes” value [3] was “not on non-classical CD14^+CD16^++ monocytes”, the “Monocyte adhesion to P-selectin/ICAM-1 or P-selectin/VCAM-1” value [2] was “strongly enhanced monocyte adhesion” and the “Transendothelial LL37 transportation at 4°C” value (HUVEC; 4 °C, n=6) was “abrogated at 4 °C”. The “Time until LL37 accumulation on HUVEC surface” value (HUVEC; time course, antibody-stained surface-bound LL37) was ≥ 2 h, the “Production and release of IL8” value (monocytes) was “induces the production and release of IL8 from monocytes” and the “Effect of serum on direct chemotactic activity” value (FPR2) was “not affected by serum”. For the same compound, the “Adhesion of non-classical monocytes, in vitro flow chamber” value [10] was “not of non-classical monocytes”.

With “MCP1: classical chemokine, CCR2 ligand (CCL2/MCP-1)” the “ICAM-1 and VCAM-1 binding” value [1] was “increased binding of ICAM-1 or VCAM-1”, the “Integrin activation on non-classical CD14^+CD16^++ monocytes” value [3] was “not on non-classical CD14^+CD16^++ monocytes” and the “Monocyte adhesion to P-selectin/ICAM-1 or P-selectin/VCAM-1” value [2] was “strongly enhanced monocyte adhesion”.

In the case of boc-PLPLP, the “Effect on transendothelial LL37 transportation” value (HUVEC; n=6) is reported as “did not impact on transendothelial LL37 transportation”.
